Source: ChEMBL document CHEMBL2176990, “Synthesis and biological evaluation of 5-benzylidenepyrimidine-2,4,6(1H,3H,5H)-trione derivatives for the treatment of obesity-related nonalcoholic fatty liver disease” (J Med Chem, 2012)
Calls of active or inactive are those of the source. The calls are words filed in the database; no cut-off is given here.

Experiments:
[1] = tested on: 3T3-L1; assay: Down-regulation of […] expression in mouse 3T3L1 cells at 10 uM after 24 hrs by ELISA; assay type: functional
In short: (§1)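 3T3-L1 preadipocytes grown to 2 days post-confluence. Differentiated with 0.5 mM IBMX, 0.25 μM dexamethasone and 1 μg/mL insulin for 2 days, then insulin alone for 2 days, then 10% FBS DMEM. On day 12, treated 24 h; secreted adiponectin and leptin measured by ELISA. Three independent experiments.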

[2] = tested on: 3T3-L1; assay: Up-regulation of adiponectin expression in mouse 3T3L1 cells at 10 uM after 24 hrs by ELISA; assay type: functional; in short: as §1
[3] = tested on: HepG2; assay: Reduction of glucose consumption in insulin-resistant human HepG2 cells at 10 uM after 24 hrs by glucose oxidase method in presence of 22.2 mM of glucose; assay type: functional, cell-based
In short: (§2)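 HepG2 cells in DMEM (22.2 mM glucose) with 10% FBS, exposed to 0.1 μM insulin from plating for 2 days. At confluence, given fresh 22.2 mM glucose DMEM with test agents for 24 h. Medium glucose measured by glucose oxidase. Consumption = blank minus remaining glucose, normalized to MTT. Three independent experiments.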

[4] = tested on: HepG2; assay: Reduction of glucose consumption in insulin-resistant human HepG2 cells at 10 uM after 24 hrs by glucose oxidase method in presence of 0.1 uM of insulin; assay type: functional, cell-based; in short: as §2
[5] = tested on: HepG2; assay: Reduction of glucose consumption in insulin-resistant human HepG2 cells at 10 uM after 24 hrs by glucose oxidase method; assay type: functional, cell-based; in short: as §2
[6] = tested on: Rattus norvegicus; assay: Antiobesity activity in Wistar rat high fat diet-induced NAFLD model assessed as reduction of serum HDL-cholesterol level at 150 mg/kg, po qd for 4 weeks; assay type: functional
In short: (§3)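 Male Wistar rats (160−180 g) fed high-fat diet (50.55% calories from fat), n = 10 per group. Dosed orally at 150 mg/kg/day for 4 weeks. Body, liver and fat weights and food intake recorded. Serum lipids, AST, ALT and glucose measured on a biochemistry analyzer. Fasting insulin measured by kit; adiponectin and leptin by ELISA. Mean ± SD; percent change vs HFD group.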

[7] = tested on: Rattus norvegicus; assay: Antiobesity activity in Wistar rat high fat diet-induced NAFLD model assessed as reduction of serum LDL-cholesterol level at 150 mg/kg, po qd for 4 weeks; assay type: functional; in short: as §3
[8] = tested on: Rattus norvegicus; assay: Antiobesity activity in Wistar rat high fat diet-induced NAFLD model assessed as reduction of serum total cholesterol level at 150 mg/kg, po qd for 4 weeks; assay type: functional; in short: as §3
[9] = tested on: Rattus norvegicus; assay: Antiobesity activity in Wistar rat high fat diet-induced NAFLD model assessed as reduction of serum AST level at 150 mg/kg, po qd for 4 weeks; assay type: functional; in short: as §3
[10] = tested on: Rattus norvegicus; assay: Antiobesity activity in Wistar rat high fat diet-induced NAFLD model assessed as reduction of serum ALT level at 150 mg/kg, po qd for 4 weeks; assay type: functional; in short: as §3
[11] = tested on: Rattus norvegicus; assay: Antiobesity activity in Wistar rat high fat diet-induced NAFLD model assessed as reduction of serum triglycerides level at 150 mg/kg, po qd for 4 weeks; assay type: functional; in short: as §3
[12] = tested on: Rattus norvegicus; assay: Antiobesity activity in Wistar rat high fat diet-induced NAFLD model assessed as reduction of serum insulin level at 150 mg/kg, po qd for 4 weeks; assay type: functional; design: scale not given: the % may be the effect or the level left; in short: as §3
[13] = tested on: Rattus norvegicus; assay: Antiobesity activity in Wistar rat high fat diet-induced NAFLD model assessed as reduction of fasting blood glucose level at 150 mg/kg, po qd for 4 weeks; assay type: functional; design: scale not given: the % may be the effect or the level left; in short: as §3
[14] = tested on: Rattus norvegicus; assay: Antiobesity activity in Wistar rat high fat diet-induced NAFLD model assessed as reduction of fat mass at 150 mg/kg, po qd for 4 weeks; assay type: functional; design: scale not given: the % may be the effect or the level left; in short: as §3
[15] = tested on: Rattus norvegicus; assay: Antiobesity activity in Wistar rat high fat diet-induced NAFLD model assessed as reduction of liver weight at 150 mg/kg, po qd for 4 weeks; assay type: functional; design: scale not given: the % may be the effect or the level left; in short: as §3
[16] = tested on: Rattus norvegicus; assay: Antiobesity activity in Wistar rat high fat diet-induced NAFLD model assessed as reduction of body weight at 150 mg/kg, po qd for 4 weeks; assay type: functional; design: scale not given: the % may be the effect or the level left; in short: as §3
[17] = tested on: 3T3-L1; assay: Down-regulation of […] expression in mouse 3T3L1 cells at 1 mM after 24 hrs by ELISA; assay type: functional; in short: as §1
[18] = tested on: 3T3-L1; assay: Up-regulation of adiponectin expression in mouse 3T3L1 cells at 1 mM after 24 hrs by ELISA; assay type: functional; in short: as §1
[19] = tested on: HepG2; assay: Reduction of glucose consumption in insulin-resistant human HepG2 cells at 1 mM after 24 hrs by glucose oxidase method in presence of 0.1 uM of insulin; assay type: functional, cell-based; in short: as §2
[20] = tested on: HepG2; assay: Reduction of glucose consumption in insulin-resistant human HepG2 cells at 1 mM after 24 hrs by glucose oxidase method in presence of 22.2 mM of glucose; assay type: functional, cell-based; in short: as §2
[21] = tested on: Mus musculus; assay: Antiobesity activity in C57BL/6J mouse high fat diet-induced NAFLD model assessed as reduction of postprandial glucose level at 150 mg/kg, po qd for 6 weeks by intravenous glucose tolerance test; assay type: functional, organism-based; design: dose 150 mg/kg
In short: (§4)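 DIO C57BL/6J mice (HFD 60.0% fat) dosed orally for 6 weeks, n = 5, fasted overnight. Glucose load given either orally at 3.0 g/kg (OGTT) or intravenously at 0.5 g/kg (IGTT). Tail-vein blood sampled at 0, 15, 30, 60, 90, 120 and 180 min.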

[22] = tested on: Mus musculus; assay: Antiobesity activity in C57BL/6J mouse high fat diet-induced NAFLD model assessed as reduction of postprandial glucose level at 150 mg/kg, po qd for 6 weeks by oral glucose tolerance test; assay type: functional, organism-based; design: dose 150 mg/kg; in short: as §4
[23] = tested on: Mus musculus; assay: Antiobesity activity in C57BL/6J mouse high fat diet-induced NAFLD model assessed as reduction of serum free fatty acid level at 150 mg/kg, po qd for 7 weeks; assay type: functional; design: scale not given: the % may be the effect or the level left
In short: (§5)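 Male C57BL/6J mice, 3 weeks old, fed high-fat diet (60.0% calories from fat) ad libitum for 8 weeks, then randomized into groups of 10. Body weight and food intake recorded daily. Serum markers measured after sacrifice; fasting glucose included. Percent change = (V_HFD − V_treatment)/V_HFD × 100.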

[24] = tested on: Mus musculus; assay: Antiobesity activity in C57BL/6J mouse high fat diet-induced NAFLD model assessed as reduction of serum HDL-cholesterol level at 150 mg/kg, po qd for 7 weeks; assay type: functional; design: scale not given: the % may be the effect or the level left; in short: as §5
[25] = tested on: Mus musculus; assay: Antiobesity activity in C57BL/6J mouse high fat diet-induced NAFLD model assessed as reduction of serum LDL-cholesterol level at 150 mg/kg, po qd for 7 weeks; assay type: functional; design: scale not given: the % may be the effect or the level left; in short: as §5
[26] = tested on: Mus musculus; assay: Antiobesity activity in C57BL/6J mouse high fat diet-induced NAFLD model assessed as reduction of serum triglycerides level at 150 mg/kg, po qd for 7 weeks; assay type: functional; design: scale not given: the % may be the effect or the level left; in short: as §5
[27] = tested on: Mus musculus; assay: Antiobesity activity in C57BL/6J mouse high fat diet-induced NAFLD model assessed as reduction of serum ALT level at 150 mg/kg, po qd for 7 weeks; assay type: functional; design: scale not given: the % may be the effect or the level left; in short: as §5
[28] = tested on: Mus musculus; assay: Antiobesity activity in C57BL/6J mouse high fat diet-induced NAFLD model assessed as reduction of fasting blood glucose level at 150 mg/kg, po qd for 7 weeks; assay type: functional; design: scale not given: the % may be the effect or the level left; in short: as §5
[29] = tested on: Mus musculus; assay: Antiobesity activity in C57BL/6J mouse high fat diet-induced NAFLD model assessed as reduction of fat mass in epididymal and abdominal at 150 mg/kg, po qd for 7 weeks; assay type: functional, organism-based; design: dose 150 mg/kg; in short: as §5
[30] = tested on: Mus musculus; assay: Antiobesity activity in C57BL/6J mouse high fat diet-induced NAFLD model assessed as reduction of body weight at 150 mg/kg, po qd for 7 weeks; assay type: functional; design: scale not given: the % may be the effect or the level left; in short: as §5
[31] = tested on: Rattus norvegicus; assay: Antiobesity activity in Wistar rat high fat diet-induced NAFLD model assessed as reduction of liver total cholesterol level at 150 mg/kg, po qd for 4 weeks; assay type: functional; design: scale not given: the % may be the effect or the level left
In short: (§6)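 Male Wistar rats on high-fat diet (50.55% fat), dosed orally at 150 mg/kg/day for 4 weeks, n = 10. Liver homogenized in 50 mM Tris-HCl pH 7.4 with 150 mM NaCl, 1 mM PMSF and 1 mM EDTA, then triglycerides and total cholesterol assayed. Liver sections stained with H&E to assess lipid droplets.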

[32] = tested on: Rattus norvegicus; assay: Antiobesity activity in Wistar rat high fat diet-induced NAFLD model assessed as reduction of liver triglycerides level at 150 mg/kg, po qd for 4 weeks; assay type: functional; design: scale not given: the % may be the effect or the level left; in short: as §6
[33] = tested on: Rattus norvegicus; assay: Antiobesity activity in Wistar rat high fat diet-induced NAFLD model assessed as reduction of leptin level at 150 mg/kg, po qd for 4 weeks; assay type: functional; in short: as §3
[34] = tested on: Rattus norvegicus; assay: Antiobesity activity in Wistar rat high fat diet-induced NAFLD model assessed as increase of adiponectin level at 150 mg/kg, po qd for 4 weeks; assay type: functional; in short: as §3

O=C1NC(=O)C(=Cc2ccc(OC3CCN(c4ncccc4C(F)(F)F)CC3)cc2)C(=O)N1
Activity [1]: inactive
Activity [2]: Active
Activity [3]: Active
Activity [4]: Active

O=C1NC(=O)C(=Cc2ccc(OC3CCN(c4ccc([N+](=O)[O-])cn4)CC3)cc2)C(=O)N1
Activity [5]: inactive
Activity [4]: inactive

CN(C)C(=N)NC(=N)N [METFORMIN]
Activity [6]: 0.28 mmol/L
Activity [7]: 0.15 mmol/L
Activity [8]: 1.99 mmol/L
Activity [9]: 89 U/L
Activity [10]: 39 U/L
Activity [11]: 1.6 mmol/L
Activity [12]: 12.8%
Activity [13]: 19.7%
Activity [14]: 18.1%
Activity [15]: 2.2%
Activity [16]: 5.2%
Activity [17]: 360.8 pg/mL
Activity [18]: 125.8 pg/mL
Activity [19]: Active
Activity [20]: Active
Activity [21]: Active
Activity [22]: Active
Activity [23]: 3.7%
Activity [24]: 46.7%
Activity [25]: 44.4%
Activity [26]: 29.3%
Activity [27]: 66%
Activity [28]: 10.3%
Activity [29]: Active
Activity [30]: 9.62%
Activity [31]: 50%
Activity [32]: 48.8%
Activity [33]: 13.6 ng/mL
Activity [34]: 198.3 µg/mL

N#Cc1cccnc1N1CCC(NC(=O)c2ccc(C=C3C(=O)NC(=O)NC3=O)cc2)CC1
Activity [5]: inactive
Activity [4]: inactive

O=C1NC(=O)C(=Cc2ccc(C(=O)N3CCC(Nc4cc([N+](=O)[O-])ccn4)CC3)cc2)C(=O)N1
Activity [5]: inactive
Activity [4]: inactive

O=C1NC(=O)C(=Cc2ccc(OC3CCN(C(=O)c4ccccn4)CC3)cc2)C(=O)N1
Activity [5]: inactive
Activity [4]: inactive

COc1cc(OC2CCN(c3ncccc3C#N)CC2)cc(OC)c1C=C1C(=O)NC(=S)NC1=O
Activity [5]: inactive
Activity [4]: inactive

O=C1NC(=O)C(=Cc2ccc(OC3CCN(c4ccc(C(F)(F)F)cn4)CC3)cc2)C(=O)N1
Activity [5]: inactive
Activity [4]: inactive

O=C1NC(=O)C(=Cc2ccc(OC3CCN(C(=O)c4cccnc4)CC3)cc2)C(=O)N1
Activity [5]: inactive
Activity [4]: inactive

N#Cc1cccnc1N1CCC(Oc2ccc(C=C3C(=O)NC(=O)NC3=O)cc2)CC1
Activity [5]: inactive
Activity [4]: inactive

CN(CCOc1ccc(CC2SC(=O)NC2=O)cc1)c1ccccn1 (configuration not stated) [ROSIGLITAZONE]
Activity [1]: 118.8 pg/mL
Activity [2]: 236 pg/mL
Activity [3]: Active
Activity [4]: Active

O=C1NC(=O)C(=Cc2ccc(OC3CCN(C(=O)c4ccc(OC(F)F)cc4)CC3)cc2)C(=O)N1
Activity [5]: inactive
Activity [4]: inactive

O=C1NC(=O)C(=Cc2ccc(OC3CCN(C(=O)c4cccc(Cl)n4)CC3)cc2)C(=O)N1
Activity [5]: inactive
Activity [4]: inactive
